According to ChEMBL document CHEMBL1123619, “Isothiourea derivatives of 6-phenyl-2,3,5,6-tetrahydroimidazo[2,1-b]thiazole with broad-spectrum anthelmintic activity” (J Med Chem, 1987):
Activity calls are given as the source filed them. The calls are words filed in the database; no cut-off is given here.

How the values were obtained:
Mus musculus [1] = assay: Nematocidal activity against Nematospiroides dubius induced necropsy in mouse, after oral administration of 100 mg/kg of the compound; assay type: functional
Procedure, shortened: (§1)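 Seven-week-old female LACA mice infected orally with 100 N. dubius L3 larvae; single gavage dose given at day 10 of infection, groups of four mice; necropsy 4 days later; percent activity from worm burdens of treated versus untreated groups.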

[2] = test system: Heligmosomoides polygyrus; assay: Nematocidal activity against Nematospiroides dubius induced necropsy in mouse, oral administration 200 mg/kg; assay type: functional; procedure, shortened: as §1
Mus musculus [3] = assay: Nematocidal activity against Nematospiroides dubius induced necropsy in mouse, after oral administration of 50 mg/kg of the compound; assay type: functional; procedure, shortened: as §1
Ovis aries [4] = assay: Anthelmintic activity against adult liver fluke (Fasciola hepatica) in 2 sheep, after peroral administration of 30 mg/kg was determined.; assay type: functional; conditions: route oral
Procedure, shortened: (§2)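 Sheep dosed with a single oral dose. Fecal fluke egg output monitored after treatment. Animals necropsied only if the fecal egg count fell. Postmortem Fasciola hepatica burdens compared with untreated control sheep (mean of 10 controls). Single animals per test unless otherwise indicated, with group size given in parentheses. I denotes no effect on fecal fluke egg output.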

Ovis aries [5] = assay: Anthelmintic activity against adult liver fluke (Fasciola hepatica) in sheep, after peroral administration of 30 mg/kg; I means no effect on sheep fecal fluke egg output; assay type: functional, organism-based; set-up: dose 30 mg/kg; conditions: at 30 mg/kg; procedure, shortened: as §2
Mus musculus [6] = assay: Nematocidal activity against Nematospiroides dubius induced necropsy in mouse, after oral administration of 100 mg/kg; assay type: functional; procedure, shortened: as §1
Fasciola hepatica = assay: Anthelmintic activity against adult liver fluke (Fasciola hepatica) in sheep following 30 mg/kg p.o.; assay type: functional; conditions: route oral; procedure, shortened: as §2
Ovis aries [7] = assay: Anthelmintic activity against adult liver fluke (Fasciola hepatica) in sheep, after peroral administration of 20 mg/kg was determined; assay type: functional; conditions: route oral; procedure, shortened: as §2
Ovis aries [8] = assay: Anthelmintic activity against adult liver fluke (Fasciola hepatica) in sheep, after peroral administration of 30 mg/kg was determined; I means no effect on sheep fecal fluke egg output; assay type: functional, organism-based; set-up: dose 30 mg/kg; conditions: at 30 mg/kg; procedure, shortened: as §2
Ovis aries [9] = assay: Anthelmintic activity against adult liver fluke (Fasciola hepatica) in sheep, after peroral administration of 15 mg/kg was determined; assay type: functional; conditions: route oral; procedure, shortened: as §2
Ovis aries [10] = assay: Anthelmintic activity against adult liver fluke (Fasciola hepatica) in 2 sheep, after peroral administration of 30 mg/kg was determined. Value in parentheses indicate number of animals used; assay type: functional; conditions: route oral; procedure, shortened: as §2
Mus musculus [11] = assay: Nematocidal activity against Nematospiroides dubius induced necropsy in mouse, after oral administration of 12.5 mg/kg of the compound; assay type: functional
Procedure, shortened: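 Female LACA mice (7 weeks) infected orally with 100 N. dubius L3 larvae; single oral dose as solution in PEG 400 on infection day 10, four mice per group; necropsied 4 days later; percent activity by comparing treated and untreated worm burdens.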

Mus musculus [12] = assay: Nematocidal activity against Nematospiroides dubius induced necropsy in mouse, after oral administration of 25 mg/kg of the compound; assay type: functional; procedure, shortened: as §1
Ovis aries [13] = assay: Anthelmintic activity against adult liver fluke (Fasciola hepatica) in sheep, after peroral administration of 10 mg/kg was determined; assay type: functional; conditions: route oral; procedure, shortened: as §2
Ovis aries [14] = assay: Anthelmintic activity against adult liver fluke (Fasciola hepatica) in sheep, after peroral administration of 5 mg/kg was determined; assay type: functional; conditions: route oral; procedure, shortened: as §2
Ovis aries [15] = assay: Anthelmintic activity against adult liver fluke (Fasciola hepatica) in sheep, after peroral administration of 7.5 mg/kg was determined; assay type: functional; conditions: route oral; procedure, shortened: as §2
Mus musculus [16] = assay: Nematocidal against Nematospiroides dubius in mouse was determined at 1 mg/kg peroral dose of compound; assay type: functional; conditions: route oral; procedure, shortened: as §1
Mus musculus [17] = assay: Nematocidal against Nematospiroides dubius in mouse was determined at 5 mg/kg peroral dose of compound; assay type: functional; conditions: route oral; procedure, shortened: as §1
Ovis aries [18] = assay: Anthelmintic activity against adult liver fluke (Fasciola hepatica) in 3 sheep, after peroral administration of 30 mg/kg was determined. Value in parentheses indicate number of animals used; assay type: functional; conditions: route oral; procedure, shortened: as §2
Ovis aries [19] = assay: Anthelmintic activity against adult liver fluke (Fasciola hepatica) in sheep, after peroral administration of 30 mg/kg was determined. Value in parentheses indicate number of animals used; assay type: functional; conditions: route oral; procedure, shortened: as §2
Ovis aries [20] = assay: Anthelmintic activity against adult liver fluke (Fasciola hepatica) in sheep, after peroral administration of 20 mg/kg; I means no effect on sheep fecal fluke egg output; assay type: functional, organism-based; set-up: dose 20 mg/kg; conditions: at 20 mg/kg; procedure, shortened: as §2
Mus musculus [21] = assay: Nematocidal against Nematospiroides dubius in mouse was determined at 0.5 mg/kg peroral dose of compound; assay type: functional; conditions: route oral; procedure, shortened: as §1
Mus musculus [22] = assay: Nematocidal against Nematospiroides dubius in mouse was determined at 50 mg/kg peroral dose of compound; all animals died at this dose; assay type: functional, organism-based; set-up: dose 50 mg/kg; procedure, shortened: as §1
Ovis aries [23] = assay: Toxic activity expressed as the percentage against liver fluke in the sheep at 15 mg/kg peroral administration of dose; assay type: ADME, organism-based; set-up: dose 15 mg/kg, route oral; conditions: in vivo, po
Procedure, shortened: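 Fasciola hepatica in sheep, controlled test; animals necropsied only when fecal egg count fell; postmortem fluke burdens compared with untreated control sheep (10 controls).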

Ovis aries [24] = assay: Toxic activity expressed as the percentage against liver fluke in the sheep at 30 mg/kg peroral administration of dose; lethal; assay type: ADME, organism-based; set-up: dose 30 mg/kg, route oral; conditions: in vivo, po
Ovis aries [25] = assay: Anthelmintic activity against adult fecal fluke egg output in sheep, after peroral administration of 30 mg/kg; I means no effect on sheep fecal fluke egg output; assay type: functional, organism-based; set-up: dose 30 mg/kg; conditions: at 30 mg/kg; procedure, shortened: as §2
Ovis aries [26] = assay: Anthelmintic activity against adult liver fluke (Fasciola hepatica) in sheep, after peroral administration of 20 mg/kg was determined; I means no effect on sheep fecal fluke egg output; assay type: functional, organism-based; set-up: dose 20 mg/kg; conditions: at 20 mg/kg; procedure, shortened: as §2

Row | SMILES | Reduction [2] [%] | Reduction (Mus musculus [6]) [%] | Activity (Fasciola hepatica) [%] | other results
1 | CS/C(=N\c1cccc(C2CN3CCSC3=N2)c1)Nc1ccccc1 (stereo not given) | 99 |  |  | Activity (Mus musculus [1]): 38%; Activity (Mus musculus [3]): 0%; Activity (Ovis aries [4]): 94%
2 | CCCCCCN/C(=N/c1cccc(C2CN3CCSC3=N2)c1)SC (stereo not given) | 52 |  |  | Activity (Ovis aries [5]): inactive
3 | CS/C(=N\c1cccc(C2CN3CCSC3=N2)c1)Nc1ccc(Br)cc1 (stereo not given) | 73 | 0 | 94 | Activity (Ovis aries [7]): 100%
4 | CCCCS/C(=N\c1cccc(C2CN3CCSC3=N2)c1)Nc1ccccc1 (stereo not given) | 0 |  |  | Activity (Ovis aries [8]): inactive
5 | CS/C(=N\c1cccc(C2CN3CCSC3=N2)c1)Nc1ccc([S+](C)[O-])cc1 (stereo not given) | 97 | 33 | 100 | Activity (Ovis aries [9]): 14%; Activity (Ovis aries [7]): 66%
6 | CS/C(=N\c1cccc(C2CN3CCSC3=N2)c1)Nc1ccc(SC)cc1 (stereo not given) | 95 | 30 |  | Activity (Ovis aries [9]): 71%; Activity (Ovis aries [7]): 80%; Activity (Ovis aries [10]): 100%
7 | CS/C(=N\c1cccc(C2CN3CCSC3=N2)c1)Nc1cccc(F)c1 (stereo not given) | 100 | 100 | 66 | Reduction (Mus musculus [3]): 64%
8 | CS/C(=N\c1cccc([C@H]2CN3CCSC3=N2)c1)Nc1ccc(C#N)cc1 | 100 | 100 |  | Reduction (Mus musculus [11]): 66%; Reduction (Mus musculus [12]): 99.9%; Reduction (Mus musculus [3]): 100%; Activity (Ovis aries [13]): 100%; Activity (Ovis aries [14]): 85%; Activity (Ovis aries [15]): 91%
9 | CS/C(=N\c1cccc(C2CN3CCSC3=N2)c1)Nc1cccc(Br)c1 (stereo not given) | 79 | 56 | 100 | Activity (Ovis aries [9]): 77%; Activity (Ovis aries [7]): 100%
10 | CC(C)S/C(=N\c1cccc(C2CN3CCSC3=N2)c1)Nc1ccccc1 (stereo not given) | 0 |  |  | Activity (Ovis aries [8]): inactive
11 | CS/C(=N\c1cccc(C2CN3CCSC3=N2)c1)Nc1ccccc1Cl (stereo not given) | 23 |  |  | Activity (Ovis aries [5]): inactive
12 | CS/C(=N\c1ccccc1)N(C)c1cccc(C2CN3CCSC3=N2)c1 (stereo not given) | 0 |  |  | Activity (Ovis aries [8]): inactive
13 | c1ccc(C2CN3CCSC3=N2)cc1 (stereo not given) [TETRAMISOLE] |  |  |  | Reduction (Mus musculus [16]): 43%; Reduction (Mus musculus [17]): 57%
14 | CS/C(=N\c1cccc(C2CN3CCSC3=N2)c1)Nc1cccc(C#N)c1 (stereo not given) | 100 | 54 |  | Activity (Ovis aries [9]): 63%; Activity (Ovis aries [7]): 100%; Activity (Ovis aries [18]): 100%
15 | CS/C(=N\c1cccc(C2CN3CCSC3=N2)c1)Nc1cccc([N+](=O)[O-])c1 (stereo not given) | 95 | 95 | 91 | Activity (Ovis aries [9]): 100%
16 | CS/C(=N\c1cccc(C2CN3CCSC3=N2)c1)Nc1ccc([N+](=O)[O-])cc1 (stereo not given) | 100 | 100 |  | Reduction (Mus musculus [3]): 95%; Activity (Ovis aries [7]): 85%; Activity (Ovis aries [19]): 94%
17 | CS/C(=N\c1cccc(C2CN3CCSC3=N2)c1)Nc1ccccc1C#N (stereo not given) | 0 |  |  | Activity (Ovis aries [8]): inactive

Row | SMILES | Reduction [2] [%] | Reduction (Mus musculus [6]) [%] | Activity (Fasciola hepatica) [%] | other results
18 | CS/C(=N\c1cccc(C2CN3CCSC3=N2)c1)Nc1ccc(C(F)(F)F)cc1 (stereo not given) | 74 |  | 100 | Activity (Ovis aries [9]): 100%
19 | CS/C(=N\c1cccc(C2CN3CCSC3=N2)c1)Nc1ccc(S(C)(=O)=O)cc1 (stereo not given) | 100 | 94 |  | Reduction (Mus musculus [3]): 41%; Activity (Ovis aries [9]): 74%; Activity (Ovis aries [7]): 89%; Activity (Ovis aries [4]): 100%
20 | CS/C(=N\c1cccc(C2CN3CCSC3=N2)c1)Nc1ccc(C)cc1 (stereo not given) | 0 |  | 91 | 
21 | CS/C(=N\c1cccc(C2CN3CCSC3=N2)c1)Nc1ccc(C)c(C)c1 (stereo not given) | 0 |  | 85 | 
22 | CCS/C(=N\c1cccc(C2CN3CCSC3=N2)c1)Nc1ccccc1 (stereo not given) | 92 |  | 97 | Activity (Ovis aries [20]): inactive
23 | Nc1cccc(C2CN3CCSC3=N2)c1 (stereo not given) |  |  |  | Reduction (Mus musculus [21]): 43%; Reduction (Mus musculus [16]): 99%; Reduction (Mus musculus [22]): all animals died at this dose; Reduction (Mus musculus [17]): 100%; Activity (Ovis aries [23]): 0%; Activity (Ovis aries [24]): lethal
24 | CS/C(=N\c1cccc(C2CN3CCSC3=N2)c1)Nc1cccc(Cl)c1 (stereo not given) | 99 | 87 | 91 | Activity (Ovis aries [20]): inactive
25 | CS/C(=N\c1cccc(C2CN3CCSC3=N2)c1)Nc1ccc(Cl)c(Cl)c1 (stereo not given) | 0 | 0 | 63 | 
26 | CS/C(=N\c1cccc(C2CN3CCSC3=N2)c1)NC1CCCCC1 (stereo not given) | 15 |  |  | Activity (Ovis aries [5]): inactive
27 | COc1ccc(N/C(=N/c2cccc(C3CN4CCSC4=N3)c2)SC)cc1 (stereo not given) | 0 |  |  | Activity (Ovis aries [5]): inactive
28 | CS/C(=N\c1cccc(C2CN3CCSC3=N2)c1)Nc1ccc(C(C)=O)cc1 (stereo not given) | 100 | 93 | 100 | Activity (Ovis aries [9]): 100%
29 | c1ccc(CS/C(=N\c2cccc(C3CN4CCSC4=N3)c2)Nc2ccccc2)cc1 (stereo not given) | 0 |  |  | Activity (Ovis aries [8]): inactive
30 | CS/C(=N\c1cccc(C2CN3CCSC3=N2)c1)Nc1ccc(F)cc1 (stereo not given) | 100 | 0 | 60 | 
31 | CCCS/C(=N\c1cccc(C2CN3CCSC3=N2)c1)Nc1ccccc1 (stereo not given) | 64 |  |  | Activity (Ovis aries [25]): inactive
32 | CCOC(=O)c1ccc(N/C(=N/c2cccc(C3CN4CCSC4=N3)c2)SC)cc1 (stereo not given) | 74 |  | 97 | Activity (Ovis aries [26]): inactive
33 | CS/C(=N\c1cccc(C2CN3CCSC3=N2)c1)Nc1ccc(Cl)cc1 (stereo not given) | 88 | 0 | 100 | 
34 | CCCCCCCCS/C(=N\c1cccc(C2CN3CCSC3=N2)c1)Nc1ccccc1 (stereo not given) | 0 |  |  | Activity (Ovis aries [8]): inactive
